Data: ChEMBL document CHEMBL1140411, “Deoxyuridine triphosphate nucleotidohydrolase as a potential antiparasitic drug target” (J Med Chem, 2005)

Tests used:
[1] = target: T1, dUTP pyrophosphatase (Plasmodium falciparum 3D7) (UniProt Q8II92); assay: Selectivity index for Plasmodium falciparum deoxyuridine 5'-triphosphate nucleotidohydrolase defined as (Ki Human)/(Ki Plasmodium falciparum)
T1 sequence (whole entry): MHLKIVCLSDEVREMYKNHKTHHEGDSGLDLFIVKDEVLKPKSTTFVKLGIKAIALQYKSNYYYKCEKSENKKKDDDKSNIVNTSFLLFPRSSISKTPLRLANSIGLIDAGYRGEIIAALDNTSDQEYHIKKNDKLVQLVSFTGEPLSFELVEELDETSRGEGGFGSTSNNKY
Outline: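 Ratio of human dUTPase Ki to P. falciparum dUTPase Ki. Both Ki values came from stopped-flow pH-indicator assays following dUTP hydrolysis, with Ki derived from the dependence of apparent KM on inhibitor concentration.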

Plasmodium falciparum = assay: In vitro inhibitory activity against Plasmodium falciparum as [3H]hypoxanthine (50 uL) incorporation at 37C; format: functional, organism-based
L6 = assay: In vitro cytotoxicity aganist rat skeletal myoblasts (L-6 cells) after 72 hours; format: functional, cell-based; conditions: L6, 72 h
Outline: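 L-6 rat skeletal myoblasts seeded at 4 × 10^4 cells/mL in RPMI 1640 with 10% FBS and 2 mM L-glutamine. After 24 h, medium replaced with a serial drug dilution, then 72 h at 37 °C, 5% CO2. Alamar Blue added for a further 2-4 h. Fluorescence read at ex 536/em 588 nm. Run twice independently, in duplicate.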

dUTP pyrophosphatase [2] = target: T2, dUTP pyrophosphatase (Leishmania major, UniProt O15826); assay: Inhibitory constant against Leishmania major deoxyuridine 5'-triphosphate nucleotidohydrolase
T2 sequence (O15826 whole entry): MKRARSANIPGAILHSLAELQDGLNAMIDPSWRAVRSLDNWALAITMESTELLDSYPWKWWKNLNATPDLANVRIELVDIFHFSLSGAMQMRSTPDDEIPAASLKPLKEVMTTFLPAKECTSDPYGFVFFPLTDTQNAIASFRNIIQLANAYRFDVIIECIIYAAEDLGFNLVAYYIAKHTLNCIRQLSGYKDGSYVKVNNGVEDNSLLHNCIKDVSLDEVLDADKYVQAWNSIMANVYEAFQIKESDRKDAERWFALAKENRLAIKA

[3] = target: T3, Deoxyuridine 5'-triphosphate nucleotidohydrolase, mitochondrial (Homo sapiens, UniProt P33316); assay: Inhibitory constant against human deoxyuridine 5'-triphosphate nucleotidohydrolase expressed in Escherichia coli BL21 (DE3) cells
T3 sequence (P33316 whole entry): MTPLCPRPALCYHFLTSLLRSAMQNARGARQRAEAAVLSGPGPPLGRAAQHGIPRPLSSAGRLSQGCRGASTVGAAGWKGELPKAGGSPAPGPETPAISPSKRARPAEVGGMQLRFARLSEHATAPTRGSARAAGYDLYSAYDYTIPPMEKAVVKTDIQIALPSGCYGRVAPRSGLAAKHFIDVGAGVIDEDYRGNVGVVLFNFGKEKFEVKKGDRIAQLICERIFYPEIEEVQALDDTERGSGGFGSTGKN
Outline: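 Human dUTPase expressed in E. coli BL21(DE3) and purified like the Plasmodium enzyme (phosphocellulose, then gel filtration). dUTP hydrolysis followed continuously by stopped-flow as pH-indicator absorbance (cresol red/bicine, 50:2000 µM, 573 nm). Apparent KM from integrated Michaelis-Menten fits at each inhibitor concentration; Ki from linear KMapp versus [I].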

Leishmania donovani = assay: In vitro growth inhibitory activity against Leishmania donovani amastigotes at 37 degrees C under a 5% CO2 atmosphere for 96 hours; format: functional, organism-based
Outline: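 Mouse peritoneal macrophages in RPMI 1640 with 10% heat-inactivated FBS, infected after 24 h with L. donovani amastigotes at 3:1 (amastigote:macrophage). Free amastigotes washed out at 4 h. Next day, drug-containing medium added for 96 h at 37 °C, 5% CO2. Slides methanol-fixed and Giemsa-stained. Percentage of infected macrophages scored microscopically versus control; IC50 by linear regression. Twice independently, in duplicate.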

[4] = system: Trypanosoma brucei rhodesiense; assay: Inhibitory constant against Trypanosoma brucei rhodesiense upon incubation with the compound at 37 degrees C under a 5% CO2 atmosphere for 72 hours; format: functional, organism-based
dUTP pyrophosphatase [5] = target: T4, dUTP pyrophosphatase (Plasmodium falciparum 3D7, UniProt Q8II92); assay: Inhibitory constant against Plasmodium falciparum deoxyuridine 5'-triphosphate nucleotidohydrolase expressed in Escherichia coli BL21 (DE3) cells
T4 sequence (Q8II92 whole entry): T1 sequence (whole entry)
Outline: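 Recombinant PfdUTPase expressed in E. coli BL21(DE3) and purified by phosphocellulose and gel filtration to ~96% purity. Continuous stopped-flow assay following proton release with cresol red/bicine (50:2000 µM, 573 nm). Mix: 30 nM enzyme, 50 µM dUTP, 5 mM MgCl2, 2.5 mM DTT, 1.25 mg/mL BSA, 100 mM KCl. KMapp from integrated Michaelis-Menten fits, plotted against [I] to give Ki.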

Trypanosoma cruzi = assay: In vitro growth inhibitory activity against Trypanosoma cruzi in rat L-6 cells upon incubation at 37 degrees C in 5% CO2 atmosphere for 4 days; format: functional, organism-based; conditions: L6, 96 h
Outline: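 L-6 cells seeded at 2000 cells/well in RPMI 1640 with 10% FBS and 2 mM L-glutamine. After 24 h, 5000 T. cruzi Tulahuen C2C4 LacZ trypomastigotes added with serial drug dilutions, then 4 days at 37 °C, 5% CO2. CPRG/Nonidet substrate added and colour read at 540 nm after 2-4 h. IC50 from sigmoidal curve. Twice independently, in duplicate.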

SI [1] | IC50 (Plasmodium falciparum) [µM] | Ki (dUTP pyrophosphatase [2]) [µM] | Ki [3] [µM] | IC50 [4] [µM] | Ki (dUTP pyrophosphatase [5]) [µM] | IC50 (Trypanosoma cruzi) [µM] | Compound | IC50 (L6) [µM] | IC50 (Leishmania donovani) [µM]
> 5 | > 16 | > 1000 | > 1000 | 149 | 189 | > 289 | CCCCC(=O)NCC1OC(n2ccc(=O)[nH]c2=O)CC1O (stereo unspecified) | > 289 | > 97
> 3 | 78 | > 1000 | > 1000 | 41 | 324 | > 222 | CCOP(=O)(CC(=O)NCC1OC(n2ccc(=O)[nH]c2=O)CC1O)OCC (stereo unspecified) |  | 29
> 3 | > 15 | > 1000 | > 1000 | 117 | 268 | > 271 | O=C(OC[C@H]1O[C@@H](n2ccc(=O)[nH]c2=O)C[C@@H]1O)c1ccccc1 | > 271 | > 90
> 2 | > 13 | > 1000 | > 1000 | > 231 | 426 | > 231 | O=C(NCC1OC(n2ccc(=O)[nH]c2=O)CC1O)C12CC3CC(CC(C3)C1)C2 (stereo unspecified) |  | 
 | > 13 | > 1000 | > 1000 | 102 | > 1000 | > 236 | Cc1ccc(S(=O)(=O)NCC2OC(n3ccc(=O)[nH]c3=O)CC2O)cc1 (stereo unspecified) | > 236 | > 79
5.6 | 51 | > 1000 | 56.4 | 73 | 10 | 110 | CC(C)(C)[Si](C)(C)OCC1C=CC(n2ccc(=O)[nH]c2=O)O1 (stereo unspecified) |  | 
> 4 | 163 | > 1000 | > 1000 | > 311 | 254 | > 311 | NS(=O)(=O)OCC1C=CC(n2ccc(=O)[nH]c2=O)O1 (stereo unspecified) |  | 
83 | > 11 | 798 | 157 | 55 | 1.9 | 44 | O=c1ccn(C2C=CC(COC(c3ccccc3)(c3ccccc3)c3ccccc3)O2)c(=O)[nH]1 (stereo unspecified) |  | > 66
1.4 | > 11 | > 1000 | 350 | 113 | 256 | > 201 | CCCCCCCCCCCCCCCC(=O)OCC1C=CC(n2ccc(=O)[nH]c2=O)O1 (stereo unspecified) |  | > 67
> 4 | 37 | > 1000 | > 1000 | 12 | 244 | > 152 | CC(C)(C)[Si](C)(C)O[C@H]1C[C@H](n2ccc(=O)[nH]c2=O)O[C@@H]1COC(=O)NS(N)(=O)=O |  | > 51
> 3 | 214 | > 1000 | > 1000 | 72 | 298 | 170 | O=c1ccn([C@H]2C=C[C@@H](CO)O2)c(=O)[nH]1 |  | 
> 1.6 | > 14 | > 1000 |  | 59 | 628 | 37 | CC(C)(C)[Si](C)(C)OCC1OC(n2ccc(=O)[nH]c2=O)CC1F (stereo unspecified) |  | > 87
> 9 | > 16 | > 1000 | > 1000 | 17 | 111 | > 83 | O=c1ccn(C2CC(O)C(CNCc3ccccc3)O2)c(=O)[nH]1 (stereo unspecified) |  | 
> 4 | > 13 | > 1000 | > 1000 | 8 | 227 | 58 | CC(C)[Si](OC[C@H]1O[C@@H](n2ccc(=O)[nH]c2=O)C[C@@H]1O)(C(C)C)C(C)C | 25 | 
10 |  | > 1000 | 18 | 24 |  | 306 | O=c1ccn([C@H]2C[C@H](O)[C@@H](COC(c3ccccc3)(c3ccccc3)c3ccccc3)O2)c(=O)[nH]1 |  | > 64
 | > 21 |  |  | 100 |  | > 130 | O=c1ccn([C@H]2C[C@H](F)[C@@H](CO)O2)c(=O)[nH]1 | > 391 | > 391
> 2 | 20 | 314 | > 1000 | 90 | 468 | > 194 | NS(=O)(=O)NC(=O)OC[C@H]1O[C@@H](n2ccc(=O)[nH]c2=O)C[C@@H]1O |  | > 65
3.7 | 40 | > 1000 | 324 | 104 | 88 | 160 | CC(C)(C)[Si](C)(C)O[C@H]1C[C@H](n2ccc(=O)[nH]c2=O)O[C@@H]1COS(N)(=O)=O |  | > 7
91 | 2 | 177 | 457 | 47 | 5 | 29 | O=c1ccn(C2CC(F)C(COC(c3ccccc3)(c3ccccc3)c3ccccc3)O2)c(=O)[nH]1 (stereo unspecified) | 35 | 

Compound | SI [1] | IC50 (Plasmodium falciparum) [µM] | Ki (dUTP pyrophosphatase [2]) [µM] | Ki [3] [µM] | IC50 [4] [µM] | Ki (dUTP pyrophosphatase [5]) [µM] | IC50 (Trypanosoma cruzi) [µM] | IC50 (L6) [µM] | IC50 (Leishmania donovani) [µM]
CC(C)(C)[Si](OCC1OC(n2ccc(=O)[nH]c2=O)CC1F)(c1ccccc1)c1ccccc1 (stereo unspecified) | 9.1 | 8.8 | > 1000 | 808 | 29 | 89 | 32 | 16 | 
CC(C)(C)[Si](OCC1C=CC(n2ccc(=O)[nH]c2=O)O1)(c1ccccc1)c1ccccc1 (stereo unspecified) | > 833 | 3 | 178 |  | 55 |  | 33 | 67 | 
O=c1ccn(C2CC(O)C(CNC(c3ccccc3)(c3ccccc3)c3ccccc3)O2)c(=O)[nH]1 (stereo unspecified) | 230 |  | 304 | 46 | 48 | 0.2 | 44 | 44 | 
CC(C)(C)[Si](C)(C)OC1CC(n2ccc(=O)[nH]c2=O)OC1CNC(c1ccccc1)(c1ccccc1)c1ccccc1 (stereo unspecified) | > 3 | 1.8 | > 1000 | > 1000 | 2.7 | 313 | 97 | 7.8 | 
O=c1ccn(C2C=CC(COP(=O)(Oc3ccccc3)Oc3ccccc3)O2)c(=O)[nH]1 (stereo unspecified) | > 10 | 54 | > 1000 | > 1000 | 68 | 99 | > 204 |  | 
CC(C)(C)[Si](OC[C@H]1O[C@@H](n2ccc(=O)[nH]c2=O)C[C@@H]1O)(c1ccccc1)c1ccccc1 | 192 | 6.6 | > 1000 | 806 | 3 |  | 45 | 23 | 
O=c1ccn([C@H]2C[C@H](O)[C@@H](CO[Si](c3ccccc3)(c3ccccc3)c3ccccc3)O2)c(=O)[nH]1 | 325 |  | > 1000 | 909 | 15 |  | 71 |  | 
